# Source: ChEMBL document CHEMBL3576819, “Design, synthesis, biological evaluation and molecular docking studies of phenylpropanoid derivatives as potent anti-hepatitis B virus agents” (Eur J Med Chem, 2015)
# Columns and labels:
# Hepatitis B virus [1] = test: Antiviral activity against Hepatitis B virus infected in human HepG2.2.15 cells assessed as inhibition of HBeAg secretion at 150 uM after 9 days by ELISA; format: functional; conditions: HepG2 2.2.15, 216 h
# Procedure, shortened: (§1)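 HepG2.2.15 cells (MEM, 10% FBS, 380 µg/ml G418) seeded at 1×10^5 cells/ml, held 24 h at 37 °C, then treated with various drug concentrations; medium with drug renewed every 3 d for up to 9 d. Culture medium sampled on days 3, 6 and 9, stored at -20 °C, and assayed for secreted antigen. Lamivudine as positive control; IC50 = 50% inhibition of secretion; means of at least two experiments.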
# Hepatitis B virus [2] = test: Antiviral activity against Hepatitis B virus infected in human HepG2.2.15 cells assessed as inhibition of HBV DNA copies per uL at 150 uM after 6 days by real-time fluorescence quantitative PCR analysis; format: functional; conditions: HepG2 2.2.15, 144 h
# Hepatitis B virus [3] = test: Antiviral activity against Hepatitis B virus infected in human HepG2.2.15 cells assessed as cell survival at 150 uM after 9 days (reference value: 100%); format: functional; conditions: HepG2 2.2.15, 216 h
# Procedure, shortened: (§2)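 HepG2.2.15 cells (MEM, 10% FBS, 380 µg/ml G418, 37 °C, 5% CO2) seeded at 1×10^5 cells/ml, cultured 24 h, then exposed to various drug concentrations; drug-containing medium renewed every 3 d. OD read at 450 nm after 9 days; percent cell death calculated; CC50 = concentration killing 50% of cells. Means of at least two experiments.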
# Hepatitis B virus [4] = test: Antiviral activity against Hepatitis B virus infected in human HepG2.2.15 cells assessed as inhibition of HBsAg secretion at 75 uM after 6 days by ELISA; format: functional; conditions: HepG2 2.2.15, 144 h; procedure, shortened: as §1
# Hepatitis B virus [5] = test: Antiviral activity against Hepatitis B virus infected in human HepG2.2.15 cells assessed as inhibition of HBV DNA copies per uL at 300 uM after 6 days by real-time fluorescence quantitative PCR analysis; format: functional; conditions: HepG2 2.2.15, 144 h
# Hepatitis B virus [6] = test: Antiviral activity against Hepatitis B virus infected in human HepG2.2.15 cells assessed as cell survival at 37.5 uM after 9 days (reference value: 100%); format: functional; conditions: HepG2 2.2.15, 216 h; procedure, shortened: as §2
# Hepatitis B virus [7] = test: Antiviral activity against Hepatitis B virus infected in human HepG2.2.15 cells assessed as inhibition of HBeAg secretion at 75 uM after 9 days by ELISA; format: functional; conditions: HepG2 2.2.15, 216 h; procedure, shortened: as §1
# Hepatitis B virus [8] = test: Antiviral activity against Hepatitis B virus infected in human HepG2.2.15 cells assessed as inhibition of HBeAg secretion at 150 uM after 3 days by ELISA; format: functional; conditions: HepG2 2.2.15, 72 h; procedure, shortened: as §1
# Hepatitis B virus [9] = test: Antiviral activity against Hepatitis B virus infected in human HepG2.2.15 cells assessed as inhibition of HBV DNA copies per uL at 300 uM after 9 days by real-time fluorescence quantitative PCR analysis; format: functional; conditions: HepG2 2.2.15, 216 h
# Hepatitis B virus [10] = test: Antiviral activity against Hepatitis B virus infected in human HepG2.2.15 cells assessed as inhibition of HBeAg secretion at 37.5 uM after 9 days by ELISA; format: functional; conditions: HepG2 2.2.15, 216 h; procedure, shortened: as §1
# Hepatitis B virus [11] = test: Antiviral activity against Hepatitis B virus infected in human HepG2.2.15 cells assessed as cell survival at 75 uM after 9 days (reference value: 100%); format: functional; conditions: HepG2 2.2.15, 216 h; procedure, shortened: as §2
# Hepatitis B virus [12] = test: Antiviral activity against Hepatitis B virus infected in human HepG2.2.15 cells assessed as inhibition of HBV DNA copies per uL at 75 uM after 6 days by real-time fluorescence quantitative PCR analysis; format: functional; conditions: HepG2 2.2.15, 144 h
# Hepatitis B virus [13] = test: Antiviral activity against Hepatitis B virus infected in human HepG2.2.15 cells assessed as inhibition of HBsAg secretion by ELISA; format: functional, organism-based; conditions: HepG2 2.2.15; procedure, shortened: as §1
# Hepatitis B virus [14] = test: Antiviral activity against Hepatitis B virus infected in human HepG2.2.15 cells assessed as inhibition of HBsAg secretion at 150 uM after 6 days by ELISA; format: functional; conditions: HepG2 2.2.15, 144 h; procedure, shortened: as §1
# Hepatitis B virus [15] = test: Antiviral activity against Hepatitis B virus infected in human HepG2.2.15 cells assessed as inhibition of HBeAg secretion at 37.5 uM after 3 days by ELISA; format: functional; conditions: HepG2 2.2.15, 72 h; procedure, shortened: as §1
# [16] = Cytotoxicity against human HepG2.2.15 cells assessed as cell death after 9 days by MTT assay; format: cell-based, HepG2 2.2.15; procedure, shortened: as §2
# [17] = Selectivity index, ratio of CC50 for human HepG2.2.15 cells to IC50 for Hepatitis B virus infected in human HepG2.2.15 cells assessed as inhibition of HBsAg secretion; format: functional
# Procedure, shortened: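 Selectivity index computed as CC50/IC50, with CC50 from cell death of HepG2.2.15 cells after 9 days of treatment (OD 450 nm) and IC50 from 50% inhibition of HBeAg or HBsAg secretion in the same cells; medium with drug renewed every 3 d.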
# Hepatitis B virus [18] = test: Antiviral activity against Hepatitis B virus infected in human HepG2.2.15 cells assessed as inhibition of HBV DNA copies per uL at 75 uM after 9 days by real-time fluorescence quantitative PCR analysis; format: functional; conditions: HepG2 2.2.15, 216 h
# Hepatitis B virus [19] = test: Antiviral activity against Hepatitis B virus infected in human HepG2.2.15 cells assessed as inhibition of HBeAg secretion at 300 uM after 9 days by ELISA; format: functional; conditions: HepG2 2.2.15, 216 h; procedure, shortened: as §1
# Hepatitis B virus [20] = test: Antiviral activity against Hepatitis B virus infected in human HepG2.2.15 cells assessed as inhibition of HBsAg secretion at 150 uM after 3 days by ELISA; format: functional; conditions: HepG2 2.2.15, 72 h; procedure, shortened: as §1
# Hepatitis B virus [21] = test: Antiviral activity against Hepatitis B virus infected in human HepG2.2.15 cells assessed as inhibition of HBeAg secretion at 300 uM after 3 days by ELISA; format: functional; conditions: HepG2 2.2.15, 72 h; procedure, shortened: as §1
# Hepatitis B virus [22] = test: Antiviral activity against Hepatitis B virus infected in human HepG2.2.15 cells assessed as inhibition of HBV DNA copies per uL at 75 uM after 3 days by real-time fluorescence quantitative PCR analysis; format: functional; conditions: HepG2 2.2.15, 72 h
# Hepatitis B virus [23] = test: Antiviral activity against Hepatitis B virus infected in human HepG2.2.15 cells assessed as inhibition of HBV DNA copies per uL at 150 uM after 3 days by real-time fluorescence quantitative PCR analysis; format: functional; conditions: HepG2 2.2.15, 72 h
# Hepatitis B virus [24] = test: Antiviral activity against Hepatitis B virus infected in human HepG2.2.15 cells assessed as inhibition of HBsAg secretion at 300 uM after 6 days by ELISA; format: functional; conditions: HepG2 2.2.15, 144 h; procedure, shortened: as §1
# Hepatitis B virus [25] = test: Antiviral activity against Hepatitis B virus infected in human HepG2.2.15 cells assessed as inhibition of HBsAg secretion at 75 uM after 9 days by ELISA; format: functional; conditions: HepG2 2.2.15, 216 h; procedure, shortened: as §1
# Hepatitis B virus [26] = test: Antiviral activity against Hepatitis B virus infected in human HepG2.2.15 cells assessed as inhibition of HBeAg secretion at 75 uM after 6 days by ELISA; format: functional; conditions: HepG2 2.2.15, 144 h; procedure, shortened: as §1
# Hepatitis B virus [27] = test: Antiviral activity against Hepatitis B virus infected in human HepG2.2.15 cells assessed as inhibition of HBV DNA copies per uL at 37.5 uM after 3 days by real-time fluorescence quantitative PCR analysis; format: functional; conditions: HepG2 2.2.15, 72 h
# Hepatitis B virus [28] = test: Antiviral activity against Hepatitis B virus infected in human HepG2.2.15 cells assessed as inhibition of HBV DNA copies per uL at 150 uM after 9 days by real-time fluorescence quantitative PCR analysis; format: functional; conditions: HepG2 2.2.15, 216 h
# Hepatitis B virus [29] = test: Antiviral activity against Hepatitis B virus infected in human HepG2.2.15 cells assessed as inhibition of HBeAg secretion at 150 uM after 6 days by ELISA; format: functional; conditions: HepG2 2.2.15, 144 h; procedure, shortened: as §1
SMILES,inhibition at 150 µM (Hepatitis B virus [1]),inhibition at 150 µM (Hepatitis B virus [2]),viability at 150 µM (Hepatitis B virus [3]),inhibition at 75 µM (Hepatitis B virus [4]),inhibition at 300 µM (Hepatitis B virus [5]),viability at 37.5 µM (Hepatitis B virus [6]),inhibition at 75 µM (Hepatitis B virus [7]),inhibition at 150 µM (Hepatitis B virus [8]),inhibition at 300 µM (Hepatitis B virus [9]),inhibition at 37.5 µM (Hepatitis B virus [10]),viability at 75 µM (Hepatitis B virus [11]),inhibition at 75 µM (Hepatitis B virus [12]),IC50 (Hepatitis B virus [13]),inhibition at 150 µM (Hepatitis B virus [14]),inhibition at 37.5 µM (Hepatitis B virus [15]),CC50 at 216 h [16],Ratio CC50/IC50 [17],inhibition at 75 µM (Hepatitis B virus [18]),inhibition at 300 µM (Hepatitis B virus [19]),inhibition at 150 µM (Hepatitis B virus [20]),further results
O=C(/C=C/c1ccc2c(c1)OCO2)O/N=C/c1ccccn1,95.9%,61.6%,53.8%,67.3%,68.8%,79.3%,89.8%,55.9%,85.8%,82.5%,72.9%,47.6%,14.2 µM,80.5%,31.7%,253 µM,17.85,68.7%,96.4%,63.8%,inhibition at 300 µM (Hepatitis B virus [21]): 63.5%; inhibition at 75 µM (Hepatitis B virus [22]): 36.9%; inhibition at 150 µM (Hepatitis B virus [23]): 45.8%; inhibition at 300 µM (Hepatitis B virus [24]): 88.7%; inhibition at 75 µM (Hepatitis B virus [25]): 78.4%; inhibition at 75 µM (Hepatitis B virus [26]): 74.8%; inhibition at 37.5 µM (Hepatitis B virus [27]): 30.4%; inhibition at 150 µM (Hepatitis B virus [28]): 72.2%; inhibition at 150 µM (Hepatitis B virus [29]): 77.6%
Nc1ccn([C@@H]2CS[C@H](CO)O2)c(=O)n1 [LAMIVUDINE],45.4%,66.8%,82.4%,24.1%,71.6%,118%,34.2%,23.9%,86.4%,18.4%,95.9%,58.9%,235 µM,30.7%,10.1%,568 µM,2.42,76.7%,4%,28.6%,inhibition at 300 µM (Hepatitis B virus [21]): 30.9%; inhibition at 75 µM (Hepatitis B virus [22]): 46%; inhibition at 150 µM (Hepatitis B virus [23]): 46.6%; inhibition at 300 µM (Hepatitis B virus [24]): 43.6%; inhibition at 75 µM (Hepatitis B virus [25]): 33.1%; inhibition at 75 µM (Hepatitis B virus [26]): 22.1%; inhibition at 37.5 µM (Hepatitis B virus [27]): 40%; inhibition at 150 µM (Hepatitis B virus [28]): 81.6%; inhibition at 150 µM (Hepatitis B virus [29]): 31.1%
